Test results as given in ChEMBL document CHEMBL1938298, “Synthesis and characterization of [¹²⁵I]2-iodo N-[(S)-{(S)-1-methylpiperidin-2-yl}(phenyl)methyl]3-trifluoromethyl-benzamide as novel imaging probe for glycine transporter 1” (Bioorg Med Chem, 2011).
Calls of active or inactive are those of the source. The calls are words filed in the database; no cut-off is given here.

Columns and labels:
[1] = test system: Intestine; experiment: Drug uptake in ddY mouse intestine at 11.1 kBq, iv after 60 min by gamma counting; assay type: ADME, organism-based; settings: in vivo, 1 h
Method in brief: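 Male ddY mice (6 weeks, 30–35 g) received about 11.1 kBq [125I]tracer in 0.1 mL i.v. via tail vein. Killed at set times, organs dissected and weighed, radioactivity gamma counted. Reported as % injected dose/g tissue, mean ± SD, n = 5–6.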

[2] = test system: Lung; experiment: Drug uptake in ddY mouse lung at 11.1 kBq, iv after 15 min by gamma counting; assay type: ADME, organism-based; settings: in vivo
Method in brief: (§1)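 Male ddY mice (6 weeks, 30–35 g) were given about 11.1 kBq of [125I]tracer in 0.1 mL i.v. via the tail vein. At each time point the animals were killed and organs dissected, weighed and gamma-counted. Uptake is expressed as % injected dose per gram of tissue, mean ± SD, n = 5–6.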

[3] = test system: Mus musculus; experiment: In vivo binding affinity to GlyT1 in ddY mouse brain thalamus at 33.3 kBq, iv after 30 mins in presence of nonradioactive compound 2 mg/kg, iv administered 15 mins prior to compound administration relative to control; assay type: functional
[4] = Metabolic stability in ddY mouse brain assessed as compound remaining at 185 kBq after 5 mins by radio-TLC; assay type: ADME, tissue-based; settings: read-out: Stability
[5] = test system: Pancreas; experiment: Drug uptake in ddY mouse pancreas at 11.1 kBq, iv after 15 min by gamma counting; assay type: ADME, organism-based; settings: in vivo; method in brief: as §1
[6] = target: T1, Sodium- and chloride-dependent glycine transporter 1 (Rattus norvegicus) (UniProt P28572); experiment: Binding affinity to GlyT1 in rat brain midbrain at 0.03 to 0.04 nM preincubated for 20 mins in binding buffer before compound addition measured after 30 mins by autoradiography in presence of 0.01 mM GlyT1 inhibitor SSR504734 relative to control; assay type: tissue-based; settings: tested as the 125I-labelled form
T1 sequence (whole entry): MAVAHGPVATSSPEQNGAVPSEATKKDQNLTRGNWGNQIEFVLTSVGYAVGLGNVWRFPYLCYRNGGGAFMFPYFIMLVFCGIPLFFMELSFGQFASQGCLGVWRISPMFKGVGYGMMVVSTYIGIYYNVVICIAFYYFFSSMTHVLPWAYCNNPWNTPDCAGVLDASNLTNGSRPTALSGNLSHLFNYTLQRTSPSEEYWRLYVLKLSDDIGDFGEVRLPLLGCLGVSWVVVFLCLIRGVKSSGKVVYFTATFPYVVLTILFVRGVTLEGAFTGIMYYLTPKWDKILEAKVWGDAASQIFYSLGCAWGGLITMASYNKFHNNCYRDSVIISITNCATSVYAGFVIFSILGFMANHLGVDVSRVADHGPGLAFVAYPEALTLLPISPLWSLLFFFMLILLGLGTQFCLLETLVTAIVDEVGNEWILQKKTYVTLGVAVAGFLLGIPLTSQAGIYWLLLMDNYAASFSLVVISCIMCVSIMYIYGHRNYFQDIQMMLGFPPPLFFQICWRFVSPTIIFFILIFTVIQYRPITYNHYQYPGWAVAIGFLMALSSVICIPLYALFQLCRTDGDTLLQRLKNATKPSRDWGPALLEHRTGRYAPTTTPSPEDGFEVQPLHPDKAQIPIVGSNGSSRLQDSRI
Method in brief: (§2)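 Rat brain sagittal sections (20 µm) preincubated 20 min at 25 °C in Tris-HCl buffer pH 7.5 (NaCl, KCl, MgCl2, CaCl2), then 30 min at 25 °C with [125I] tracer (100 kBq, 0.03–0.04 nM) plus competitor (10 µM; glycine 1 or 10 mM). Cold washes, imaging plate 3 days, ROI PSL minus background per mm². % control from ≥triplicate slices, three rats.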

[7] = test system: Mus musculus; experiment: In vivo binding affinity to GlyT1 in ddY mouse brain hippocampus at 33.3 kBq, iv after 30 mins in presence of SSR504734 2 mg/kg, iv administered 15 mins prior to compound administration relative to control; assay type: functional, organism-based; parameters: dose 2 mg/kg; settings: tested as the 125I-labelled form
Method in brief: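 Blocking study in male ddY mice (6 weeks, 30–35 g). The blocker (2 mg/kg in 30% DMSO/saline) was injected i.v. 15 min before about 33.3 kBq [125I]tracer i.v.; mice were killed at 30 or 60 min. Brains were divided into cortex, corpus callosum, hippocampus, thalamus, midbrain, medulla and cerebellum, weighed and gamma-counted as % dose/g. Values are mean ± SD, n = 5–6, compared to control by Kruskal–Wallis with Dunn's post-test.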

[8] = test system: Mus musculus; experiment: In vivo binding affinity to GlyT1 in ddY mouse brain midbrain at 200 kBq, iv after 60 mins by autoradiography relative to control; assay type: functional, organism-based; settings: tested as the 125I-labelled form
[9] = target: T1, Sodium- and chloride-dependent glycine transporter 1 (Rattus norvegicus); experiment: Binding affinity to GlyT1 in rat brain corpus callosum at 0.03 to 0.04 nM preincubated for 20 mins in binding buffer before compound addition measured after 30 mins by autoradiography in presence of 0.01 mM GlyT1 inhibitor ALX5407 relative to control; assay type: tissue-based; settings: tested as the 125I-labelled form; method in brief: as §2
[10] = target: T1, Sodium- and chloride-dependent glycine transporter 1 (Rattus norvegicus); experiment: Binding affinity to GlyT1 in rat brain corpus callosum at 0.03 to 0.04 nM preincubated for 20 mins in binding buffer before compound addition measured after 30 mins by autoradiography in presence of 0.01 mM GlyT1 inhibitor SSR504734 relative to control; assay type: tissue-based; settings: tested as the 125I-labelled form; method in brief: as §2

Structure (SMILES)	Drug uptake [1] [% ID/g]	Drug uptake [2] [% ID/g]	Activity [3] [%]	remaining at 5 min [4] [%]	Drug uptake [5] [% ID/g]	Activity [6] [%]	Activity [7]	Activity [8]	Activity [9] [%]	Activity [10] [%]
CN1CCCC[C@H]1[C@@H](NC(=O)c1cccc(C(F)(F)F)c1[125I])c1ccccc1	9.59	15.24	45	92	7.93					
CN1CCCC[C@H]1[C@@H](NC(=O)c1cccc(C(F)(F)F)c1I)c1ccccc1						28.9	inactive	Active	27.8	21.8
